In ChEMBL document CHEMBL4414562, “Discovery of the First in Vivo Active Inhibitors of the Soluble Epoxide Hydrolase Phosphatase Domain” (J Med Chem, 2019):
pIC50, pKd, pKi: −log10 of the molar value. The source made the active and inactive calls. The rule behind the calls is not given here.

Experiments:
[1] = target: T1, Bifunctional epoxide hydrolase 2 (Homo sapiens, UniProt P34913); test: Inhibition of hydrolase activity of full length human soluble epoxide hydrolase pre-incubated for 30 mins before PHOME substrate addition by fluorescence based assay
T1 sequence (P34913 whole entry): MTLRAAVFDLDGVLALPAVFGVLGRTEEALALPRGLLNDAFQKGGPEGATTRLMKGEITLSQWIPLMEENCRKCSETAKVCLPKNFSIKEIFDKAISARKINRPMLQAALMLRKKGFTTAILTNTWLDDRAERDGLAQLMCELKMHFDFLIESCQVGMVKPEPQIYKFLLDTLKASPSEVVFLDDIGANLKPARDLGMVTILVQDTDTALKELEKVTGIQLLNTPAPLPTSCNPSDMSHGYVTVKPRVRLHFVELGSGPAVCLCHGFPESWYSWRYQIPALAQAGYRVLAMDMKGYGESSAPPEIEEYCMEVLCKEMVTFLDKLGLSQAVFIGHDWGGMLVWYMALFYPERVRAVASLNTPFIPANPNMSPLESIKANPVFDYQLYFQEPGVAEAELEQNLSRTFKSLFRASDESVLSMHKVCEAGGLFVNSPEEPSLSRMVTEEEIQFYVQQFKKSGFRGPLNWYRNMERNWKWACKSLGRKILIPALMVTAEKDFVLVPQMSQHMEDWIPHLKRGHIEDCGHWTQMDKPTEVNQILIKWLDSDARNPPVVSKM
Procedure, shortened: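 Hydrolase assay with 0.1 μM full-length enzyme in Bis-Tris pH 7 containing 0.1 mg/mL BSA and 0.01% Triton X-100. Reaction started with PHOME (50 μM final). Triplicates.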

[2] = target: T1, Bifunctional epoxide hydrolase 2; test: Inhibition of phosphatase activity of full length human soluble epoxide hydrolase pre-incubated for 30 mins before FDP substrate addition by fluorescence based assay
[3] = target: T2, Bifunctional epoxide hydrolase 2 (Rattus norvegicus, UniProt P80299); test: Inhibition of phosphatase activity of full length rat soluble epoxide hydrolase pre-incubated for 30 mins before FDP substrate addition by fluorescence based assay
T2 sequence (P80299 whole entry): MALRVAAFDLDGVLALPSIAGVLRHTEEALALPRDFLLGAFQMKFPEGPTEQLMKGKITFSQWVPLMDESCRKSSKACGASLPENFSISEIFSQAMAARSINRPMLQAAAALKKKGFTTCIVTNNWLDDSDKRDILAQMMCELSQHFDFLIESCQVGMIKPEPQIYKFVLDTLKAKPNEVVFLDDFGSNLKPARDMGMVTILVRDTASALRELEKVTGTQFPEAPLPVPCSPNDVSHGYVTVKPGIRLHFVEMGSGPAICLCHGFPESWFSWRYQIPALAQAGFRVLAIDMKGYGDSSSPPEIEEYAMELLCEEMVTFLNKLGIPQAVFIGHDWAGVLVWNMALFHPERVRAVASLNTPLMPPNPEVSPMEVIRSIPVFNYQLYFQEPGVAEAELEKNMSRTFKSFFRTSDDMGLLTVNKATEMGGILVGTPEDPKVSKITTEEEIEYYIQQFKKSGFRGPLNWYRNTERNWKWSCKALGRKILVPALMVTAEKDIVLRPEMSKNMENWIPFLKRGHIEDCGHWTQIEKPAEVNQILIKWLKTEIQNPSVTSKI

[4] = target: T2, Bifunctional epoxide hydrolase 2; test: Inhibition of hydrolase activity of full length rat soluble epoxide hydrolase pre-incubated for 30 mins before PHOME substrate addition by fluorescence based assay
Procedure, shortened: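 Hydrolase assay with 0.1 μM full-length enzyme in Bis-Tris pH 7 containing 0.1 mg/mL BSA and 0.01% Triton X-100. […] Reaction started with PHOME (50 μM final). 6-Methoxynaphthaldehyde fluorescence (ex 330/em 465 nm) read every minute for 45 min. Triplicates.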

[5] = target: T1, Bifunctional epoxide hydrolase 2; test: Inhibition of hexa-His-tagged human soluble epoxide hydrolase C-terminal hydrolase domain expressed in Escherichia coli BL21(DE3) pre-incubated for 30 mins before PHOME substrate addition by fluorescence based assay
[6] = system: Rattus norvegicus; test: Inhibition of sEH-P in Sprague-Dawley rat assessed as effect on ratio of sn1-20:4 LPA to corresponding monoacylglycerol species in plasma at 30 mg/kg, po after 8 hrs by LC-MS/MS analysis; type: functional, organism-based
Procedure, shortened: (§1)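 Male Sprague-Dawley rats given a single oral dose of 30 mg/kg or vehicle (n = 3 per group). Plasma collected 8 h later. Epoxy fatty acid/diol ratios and LPA/corresponding MAG ratios quantified by LC−MS/MS.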

[7] = target: Prostaglandin G/H synthase 1 (Homo sapiens, UniProt P23219); test: Inhibition of COX1 in A23187-stimulated human platelets assessed as reduction in TXA2 production
Procedure, shortened: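 Washed human platelets preincubated with increasing compound concentrations, then challenged with calcium ionophore A23187. TXB2 (stable TXA2 metabolite) in supernatant quantified by LC−MS/MS with TXB2-d4 internal standard.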

[8] = system: Rattus norvegicus; test: Inhibition of sEH-H in Sprague-Dawley rat assessed as effect on ratio of 12,13-EpOME to 12,13-DiHOME in plasma at 30 mg/kg, po after 8 hrs by LC-MS/MS analysis; type: functional, organism-based; procedure, shortened: as §1
[9] = Cmax in Sprague-Dawley rat at 30 mg/kg, po monitored over 8 hrs by LC-MS analysis; type: ADME, organism-based; design: dose 30 mg/kg, route oral; settings: in vivo
Procedure, shortened: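 Male Sprague-Dawley rats (n = 3) given a single oral dose of 30 mg/kg. Plasma compound concentration followed over 8 h. Cmax and half-life derived from the plasma concentration–time profile.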

[10] = system: Rattus norvegicus; test: Inhibition of sEH-H in Sprague-Dawley rat assessed as effect on ratio of 19,20-EpDPA […] in plasma at 30 mg/kg, po after 8 hrs by LC-MS/MS analysis; type: functional, organism-based; procedure, shortened: as §1
[11] = system: Rattus norvegicus; test: Inhibition of sEH-H in Sprague-Dawley rat assessed as effect on ratio of 14,15-EET to 14,15-DHET in plasma at 30 mg/kg, po after 8 hrs by LC-MS/MS analysis; type: functional, organism-based; procedure, shortened: as §1
[12] = Competitive inhibition of hexa-His-tagged human soluble epoxide hydrolase N-terminal phosphatase domain expressed in Escherichia coli BL21(DE3) pre-incubated for 30 mins before DiFMUP substrate addition by fluorescence based assay
[13] = species on record: Homo sapiens
[14] = Binding affinity to hexa-His-tagged human soluble epoxide hydrolase N-terminal phosphatase domain expressed in Escherichia coli BL21(DE3) by ITC assay
Procedure, shortened: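 Inverse-mode ITC with 185 μM freshly prepared sEH-P in the syringe and inhibitor in the cell. Both in 50 mM acetate, 10 mM MgCl2, 5% glycerol, pH 5.75 with 2% DMSO. Run at 25 °C, 350 rpm stirring, 20−25 injections of 8−10 μL, 200 s spacing. Inhibitor concentration chosen to optimize curve shape. Heats fitted to a single-site model.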

[15] = system: Rattus norvegicus; test: Inhibition of sEH-P in Sprague-Dawley rat assessed as effect on ratio of sn1-18:1 LPA to corresponding monoacylglycerol species in plasma at 30 mg/kg, po after 8 hrs by LC-MS/MS analysis; type: functional, organism-based; procedure, shortened: as §1
[16] = target: T1, Bifunctional epoxide hydrolase 2; test: Competitive inhibition of full length human soluble epoxide hydrolase pre-incubated for 30 mins before DiFMUP substrate addition by fluorescence based assay

Sequence of Prostaglandin G/H synthase 1 (P23219 whole entry): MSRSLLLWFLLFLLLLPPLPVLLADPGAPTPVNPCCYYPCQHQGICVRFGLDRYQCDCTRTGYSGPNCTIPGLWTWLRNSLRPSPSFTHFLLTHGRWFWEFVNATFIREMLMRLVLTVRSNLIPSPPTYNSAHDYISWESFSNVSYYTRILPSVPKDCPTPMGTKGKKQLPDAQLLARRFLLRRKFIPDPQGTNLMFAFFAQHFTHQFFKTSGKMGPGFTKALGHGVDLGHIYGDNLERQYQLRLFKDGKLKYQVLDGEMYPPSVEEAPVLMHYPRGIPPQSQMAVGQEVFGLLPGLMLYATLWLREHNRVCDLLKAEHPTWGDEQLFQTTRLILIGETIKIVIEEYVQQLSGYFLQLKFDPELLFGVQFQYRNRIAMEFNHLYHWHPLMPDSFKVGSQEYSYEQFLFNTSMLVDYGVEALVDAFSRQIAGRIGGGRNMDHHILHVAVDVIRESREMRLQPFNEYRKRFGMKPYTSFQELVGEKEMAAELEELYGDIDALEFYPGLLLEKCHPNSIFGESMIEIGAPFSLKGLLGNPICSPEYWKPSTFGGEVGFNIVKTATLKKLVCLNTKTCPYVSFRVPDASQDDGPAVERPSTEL

| Structure (SMILES) | pIC50 [1] | pIC50 [2] | pIC50 [3] | pIC50 [4] | pIC50 [5] | inhibition [6] | pIC50 [7] | inhibition [8] | Cmax [9] | inhibition [10] | inhibition [11] | pKi [12] | ΔTm [13] | pKd [14] | inhibition [15] | pKi [16] |
| --- | --- | --- | --- | --- | --- | --- | --- | --- | --- | --- | --- | --- | --- | --- | --- | --- |
| O=C(O)CCc1nc(-c2ccccc2)c(-c2ccccc2)o1 [OXAPROZIN] | < 3.52 | 4.15 | 4.20 | < 3.52 |  |  |  |  |  |  |  |  |  |  |  |  |
| O=C(O)CCCc1nc(-c2ccc(Cl)c(Cl)c2)c(-c2ccccc2)o1 |  |  |  | < 4.52 | 4.92 | Active | 5.92 | inactive | 128 µM | inactive | inactive | 7.30 | 6.6 °C | 6.52 | Active | 5.32 |
